UPR XBP1 act – adaptive UPR (XBP1) activation. activation, % at 20 µM. CHO-XBP1 luciferase reporter, IRE1-XBP1 UPR activation, luminescence; percent of tunicamycin response, DMSO as zero. AID 463104. 0.33% of 330,000 active;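 active means versus positive control, 20 µM dose yields 30% or more activation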;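 further: 100% = tunicamycin at 10 µg/mL and 0% = DMSO only wells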
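assay system = CHO-XBP1 luciferase reporter cells | amount = 1000 cells/well | buffer or medium = F12 plus 10% FBS | compound dosing = single point, 20 µM final compound, 1% DMSO | incubation = 16-18 h cell attachment at 37 °C, then 6 h compound exposure | detection = Steady-Glo luminescence read | controls = tunicamycin 10 µg/mL and vehicle-only wells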
697 NFkB inh – inhibitors of the PMA/ionomycin-induced NF-kB reporter in 697 B cells. 697 B-cell NF-kB luciferase reporter, 16 h. inhibition, % at 4 µM. 0.33% of 330,000 active. AID 435022; in the data active means inhibition above about 35%
Jurkat NFkB inh – lowers PMA/ionomycin-induced NF-kB signal in Jurkat cells | inhibition, % at 4 µM | PMA/ionomycin-induced NF-kB luciferase reporter, luminescence | 0.53% of 330,000 active; in the data active means inhibition above about 50%
UPR CHOP act – activators of apoptotic arm of unfolded protein response (CHOP). activation, % at 10 µM. 0.34% of 330,000 active. AID 449763. CHO-CHOP luciferase reporter, UPR activation, luminescence; percent of tunicamycin response over DMSO baseline;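 active means at 10 µM dose, activation of 40% or more, normalized to positive control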;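 further: 100% = tunicamycin at 10 µg/mL and 0% = DMSO alone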
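Test system: CHO CHOP reporter cells. Input: 500 CHO-CHOP cells per well. Medium: F12 with 10% FBS. Technique: luciferase luminescence. Measure: percent activation relative to tunicamycin control. Dosing: 10 µM compound, 0.5% DMSO. Timing: 16-18 h cell attachment, then 6 h compound exposure, 37 °C.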
CHOP inhibitor – inhibitors of CHOP induction in ER stress response. CHO-K1 CHOP-promoter luciferase, tunicamycin-induced, 15-18 h. 3.8% of 220,000 active. inhibition, % at 10 µM;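 active means compounds that reduced the stress-induced luciferase reporter signal by more than about 70% of percent inhibition, limit read from the data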;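 further: 0% = tunicamycin plus vehicle and 100% = wells without tunicamycin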
* = called active by the depositor. This is one part of a sample in which hits are shown more often than they occur.

COc1ccccc1N1CCN(c2ccc(-c3ccccc3)nn2)CC1 was read as UPR XBP1 act -5, 697 NFkB inh -174, Jurkat NFkB inh -22, UPR CHOP act -5 and CHOP inhibitor 79*.
COc1ccc(NS(=O)(=O)c2ccc3c(c2)Cc2ccccc2-3)cn1 was read as UPR XBP1 act -4, 697 NFkB inh -9, Jurkat NFkB inh 5, UPR CHOP act -3 and CHOP inhibitor 95*.
N#CCc1ccc(NS(=O)(=O)c2ccc(C3CCCCC3)cc2)cc1 was read as CHOP inhibitor 81*.
Clc1ccc(-c2nnc(COc3ncnc4sccc34)o2)cc1 was read as UPR XBP1 act -3, 697 NFkB inh 8, Jurkat NFkB inh -7, UPR CHOP act 3 and CHOP inhibitor 2.
Screening CC1=NOC(=O)/C1=C/c1ccc(N(C)C)cc1 returned UPR XBP1 act 2, 697 NFkB inh 13, Jurkat NFkB inh -3, UPR CHOP act 0 and CHOP inhibitor -17.
Screening Cc1cccc(N2CCN(c3ccc(N4C(=O)CCCC4=O)cc3[N+](=O)[O-])CC2)c1C returned UPR XBP1 act -2, 697 NFkB inh 12, Jurkat NFkB inh 14, UPR CHOP act 0 and CHOP inhibitor 84*.
Screening COc1ccccc1Nc1nnc(SCC(=O)Nc2cc(C)on2)s1 returned UPR XBP1 act 0, 697 NFkB inh 4, Jurkat NFkB inh -6, UPR CHOP act -3 and CHOP inhibitor 95*.
`Cc1ccc(-c2nc(SCC(N)=O)c(C#N)c3c2CCCC3)cc1` gave UPR XBP1 act -2, 697 NFkB inh 18, Jurkat NFkB inh 1, UPR CHOP act 2 and CHOP inhibitor 83*.
O=C(CCNC(=O)c1ccccc1Cl)Nc1ccc(Cl)c(C(F)(F)F)c1 was read as UPR XBP1 act -1, 697 NFkB inh 3, Jurkat NFkB inh 8, UPR CHOP act 1 and CHOP inhibitor 44.
S=C1NC2=C(CCC/C2=C\c2ccccc2)C(c2ccccc2)N1 (stereo not given) was read as UPR XBP1 act 0, 697 NFkB inh -9, Jurkat NFkB inh -6, UPR CHOP act -2 and CHOP inhibitor 40.
C=CCn1c(C)cc(C(=O)CSc2nc3ccccc3o2)c1C was read as UPR XBP1 act -4, 697 NFkB inh -46, Jurkat NFkB inh -33, UPR CHOP act 1 and CHOP inhibitor 74*.
Cc1nn(-c2ccc(C(=O)Nc3nnc(C4CC4)s3)cc2)c(C)c1Cl was read as UPR XBP1 act -3, 697 NFkB inh -27, Jurkat NFkB inh 5, UPR CHOP act 3 and CHOP inhibitor 73*.
For O=C(O)CCN1C(=O)/C(=C\c2ccc(-c3nc4ccccc4s3)o2)SC1=S the results were UPR XBP1 act 5, 697 NFkB inh -32, Jurkat NFkB inh -15, UPR CHOP act 3 and CHOP inhibitor 74*.
`CC(C)(C)OC(=O)NCCCC[C@H](NC(=O)c1[nH]cnc1C(=O)Nc1ccc(Cl)cc1)C(=O)OC(C)(C)C` gave UPR XBP1 act 6, 697 NFkB inh 3, Jurkat NFkB inh 7, UPR CHOP act 3 and CHOP inhibitor -2.
O=C(OCc1csc(Nc2ccccc2)n1)c1ccc(Cl)cc1 was read as UPR XBP1 act -2, 697 NFkB inh -9, Jurkat NFkB inh -3, UPR CHOP act -1 and CHOP inhibitor 74*.
Screening CCn1c2ccccc2n2c(=O)c(=O)n(CC(=O)Nc3ccc(C(C)C)cc3)nc12 returned UPR XBP1 act 0, 697 NFkB inh 7, Jurkat NFkB inh 18, UPR CHOP act 4 and CHOP inhibitor 87*.
Cc1nn(C)cc1C(=O)Nc1cc(Oc2ccc(Cl)cc2)cc([N+](=O)[O-])c1 was read as UPR XBP1 act 0, 697 NFkB inh -2, Jurkat NFkB inh 1, UPR CHOP act -3 and CHOP inhibitor 82*.
For O=C(N/N=C1\CC(c2ccccc2)Oc2ccccc21)c1ccc(O)cc1 (stereo not given) the results were UPR XBP1 act 4, 697 NFkB inh 1, Jurkat NFkB inh -25 and UPR CHOP act 2.
For O=C(Nc1ccc2c(c1)OCO2)Nc1ccc(Cl)cc1Cl the results were UPR XBP1 act 4, 697 NFkB inh -32, Jurkat NFkB inh -65, UPR CHOP act 3 and CHOP inhibitor 91*.
Screening COc1cccc(NC(=O)CSc2nnc3ccc(-c4ccccn4)nn23)c1 returned UPR XBP1 act 1, 697 NFkB inh -8, Jurkat NFkB inh 7 and UPR CHOP act 0.
COc1cccc(NCc2cc(=O)oc3cc(-c4ccccc4)c(O)cc23)c1 was read as UPR XBP1 act 0, 697 NFkB inh -52, Jurkat NFkB inh -30, UPR CHOP act 3 and CHOP inhibitor 82*.
Screening CC(C)(C)c1ccc(OCc2nc(-c3ccccn3)no2)c(Br)c1 returned UPR XBP1 act -2, 697 NFkB inh -183, Jurkat NFkB inh -114, UPR CHOP act 5 and CHOP inhibitor 68.
Cc1nn2c(nc(N3CCOCC3)c3ccccc32)c1C=C(C#N)C#N was read as UPR XBP1 act 10, 697 NFkB inh -5, Jurkat NFkB inh -9, UPR CHOP act 2 and CHOP inhibitor -9.
`O=C(NNC(=O)c1cccc(S(=O)(=O)N2CCN(c3ccccc3)CC2)c1)c1ccc(Cl)cc1` gave UPR XBP1 act 0, 697 NFkB inh -4, Jurkat NFkB inh -1, UPR CHOP act 4 and CHOP inhibitor 83*.
CC(=O)N1CCN(C(=O)c2cccc(S(=O)(=O)N3CCN(c4ccccc4)CC3)c2)CC1 was read as UPR XBP1 act 1, 697 NFkB inh 0, Jurkat NFkB inh -4 and UPR CHOP act -1.
Screening COc1cc2c(cc1OC)CN(c1nc(CN3CCCCC3)nc3sc4c(c13)CCCC4)CC2 returned UPR XBP1 act 2, 697 NFkB inh -21, Jurkat NFkB inh -8, UPR CHOP act 0 and CHOP inhibitor 30.
`O=C(NCCc1ccc(Cl)cc1)C1CCC(CNc2nc(=S)[nH]c3ccccc23)CC1` (stereo not given) gave UPR XBP1 act 27, 697 NFkB inh -27, Jurkat NFkB inh 0, UPR CHOP act -1 and CHOP inhibitor 87*.
For COc1ccc(S(=O)(=O)N2CCN(S(=O)(=O)c3ccc4c(c3)OCCO4)CC2)cc1C the results were UPR XBP1 act -2, 697 NFkB inh 25, Jurkat NFkB inh 4, UPR CHOP act 1 and CHOP inhibitor 18.
Screening CC1CCCCN1S(=O)(=O)c1ccc(C(=O)Nc2nnc(-c3ccccc3Cl)o2)cc1 (stereo not given) returned UPR XBP1 act 1, 697 NFkB inh -26, Jurkat NFkB inh 3, UPR CHOP act 13 and CHOP inhibitor 77*.
`CCOC(=O)c1cc2c(=O)n3ccccc3nc2n(Cc2ccco2)c1=NC(=O)c1ccccc1OC` gave UPR XBP1 act -3, 697 NFkB inh -26, Jurkat NFkB inh -8, UPR CHOP act 1 and CHOP inhibitor 72*.

Screens (PubChem BioAssay)
